Where two headings read alike, the source gives them in different places. Blank lines part the entries; values can stand above or below the molecule they belong to.
What was measured:
HeLa cells [1] = test: Alamar Blue cytotoxicity assay, HeLa; format: cell-based, human; details: read-out: 24 h IC50 HeLa
Summary of the method: (§1)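 Cells grown in DMEM with L-glutamine, 10% FBS and 1% penicillin–streptomycin at 37 °C, 5% CO2. They were seeded at 1 × 10^4 cells/well and grown 24 h, then given test compound dilutions in growth medium for 24 h. Alamar Blue was added (final 10 μg/ml) for 2–4 h at 37 °C, and fluorescence was read ([…]). Viability was calculated per line, and IC50s were averaged across HeLa, A549 and MDA-MB-231.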

A549 cells = test: Alamar Blue cytotoxicity assay, A549; format: cell-based, human
Summary of the method: as §1

MDA-MB-231 cells = test: Alamar Blue cytotoxicity assay, MDA-MB-231; format: cell-based, human; details: read-out: 24 h IC50 MDA-MB-231
Summary of the method: as §1

EGFR = EGFR (Homo sapiens, UniProt P00533); test: biochemical
[2] = system: HeLa, A549 and MDA-MB-231 cells; test: Average cytotoxicity over the tested cell lines; format: cell-based; details: Homo sapiens, 24 h, read-out: average IC50 against the tested cell lines
Summary of the method: as §1

VEGFR2 = VEGFR2 (Homo sapiens, UniProt P35968); test: biochemical
HeLa cells [3] = test: Annexin V/PI apoptosis assay; format: cell-based, human; details: 24 h
Summary of the method: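 HeLa cells were exposed to test compound at 5 or 10 μM for 24 h, with an untreated control. Apoptotic versus necrotic death was scored by annexin V/PI staining, reported as percentage of cells undergoing apoptosis.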

caspase-9 in HeLa cells = test: Caspase-9 activity assay; format: cell-based, human; details: 5 and 10 μM, 24 h
Summary of the method: (§2)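 HeLa cells were seeded at 1 × 10^5/well in duplicate and grown 24 h. They were then treated with test compound at 1, 5, 10 and 20 µM, with 0.1% DMSO (v/v) as control. After 24 h, activity was measured with the Caspase-Glo 3/7 (caspase-3/7), Caspase-Glo 8 (caspase-8) or Caspase-Glo 9 (caspase-9) kit.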

caspase-8 in HeLa cells = test: Caspase-8 activity assay; format: cell-based, human; details: 5 and 10 μM, 24 h
Summary of the method: as §2

HeLa cells [4] = test: ROS production; format: cell-based, human; details: 40 μM, 24 h
Summary of the method: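 HeLa cells were treated with test compound at 10 or 40 µM for 24 h, with 0.1% DMSO (v/v) as control. Intracellular superoxide was detected with the Muse Oxidative Stress Kit, and cells were analysed on a Muse Cell Analyzer. The read-out was the percentage of cells with elevated ROS.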

[5] = system: caspase-3/7 in HeLa cells; test: Caspase-3/7 activity assay; format: cell-based, human; details: 10 μM, 24 h
Summary of the method: as §2

[6] = Homo sapiens, A549, 24 h, read-out: 24 h IC50 A549, Alamar Blue, 24 h treatment
[7] = read-out: 24 h IC50 A549, Alamar Blue, 24 h treatment

Sequence of VEGFR2 (P35968 20-1356): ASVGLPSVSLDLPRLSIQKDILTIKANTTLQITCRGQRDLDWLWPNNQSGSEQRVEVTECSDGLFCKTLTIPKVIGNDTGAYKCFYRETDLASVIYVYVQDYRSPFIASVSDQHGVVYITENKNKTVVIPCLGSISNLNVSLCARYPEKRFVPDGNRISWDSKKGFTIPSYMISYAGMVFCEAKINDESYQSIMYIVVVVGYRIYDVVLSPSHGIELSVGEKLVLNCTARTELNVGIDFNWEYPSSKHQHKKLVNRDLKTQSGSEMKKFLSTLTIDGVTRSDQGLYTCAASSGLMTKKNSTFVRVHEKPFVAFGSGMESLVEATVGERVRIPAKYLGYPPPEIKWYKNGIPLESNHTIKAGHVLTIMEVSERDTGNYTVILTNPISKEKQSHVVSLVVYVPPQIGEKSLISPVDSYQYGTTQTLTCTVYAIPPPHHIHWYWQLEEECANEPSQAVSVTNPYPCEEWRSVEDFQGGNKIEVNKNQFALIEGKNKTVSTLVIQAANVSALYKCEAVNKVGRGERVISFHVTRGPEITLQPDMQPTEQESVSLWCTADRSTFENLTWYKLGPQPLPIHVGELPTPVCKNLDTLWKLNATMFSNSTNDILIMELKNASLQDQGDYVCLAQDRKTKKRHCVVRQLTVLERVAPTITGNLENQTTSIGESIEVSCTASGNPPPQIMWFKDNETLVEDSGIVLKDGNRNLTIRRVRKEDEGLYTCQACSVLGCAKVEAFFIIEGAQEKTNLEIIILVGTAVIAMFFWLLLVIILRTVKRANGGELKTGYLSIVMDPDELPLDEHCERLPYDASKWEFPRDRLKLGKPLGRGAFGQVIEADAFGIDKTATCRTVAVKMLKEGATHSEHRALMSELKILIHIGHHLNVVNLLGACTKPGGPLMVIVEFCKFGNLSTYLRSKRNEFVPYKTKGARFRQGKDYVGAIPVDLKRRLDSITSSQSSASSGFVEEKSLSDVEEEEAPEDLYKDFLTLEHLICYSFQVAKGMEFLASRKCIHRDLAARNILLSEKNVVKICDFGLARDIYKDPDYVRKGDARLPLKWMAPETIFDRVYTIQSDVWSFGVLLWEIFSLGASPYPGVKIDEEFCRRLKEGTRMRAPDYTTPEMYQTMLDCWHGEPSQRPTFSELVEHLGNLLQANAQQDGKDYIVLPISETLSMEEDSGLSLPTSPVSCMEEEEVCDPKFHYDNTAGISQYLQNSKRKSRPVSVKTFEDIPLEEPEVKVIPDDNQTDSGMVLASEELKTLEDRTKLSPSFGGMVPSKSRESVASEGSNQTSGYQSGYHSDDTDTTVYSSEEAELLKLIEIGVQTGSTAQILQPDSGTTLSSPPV
Sequence of EGFR (P00533 25-1210): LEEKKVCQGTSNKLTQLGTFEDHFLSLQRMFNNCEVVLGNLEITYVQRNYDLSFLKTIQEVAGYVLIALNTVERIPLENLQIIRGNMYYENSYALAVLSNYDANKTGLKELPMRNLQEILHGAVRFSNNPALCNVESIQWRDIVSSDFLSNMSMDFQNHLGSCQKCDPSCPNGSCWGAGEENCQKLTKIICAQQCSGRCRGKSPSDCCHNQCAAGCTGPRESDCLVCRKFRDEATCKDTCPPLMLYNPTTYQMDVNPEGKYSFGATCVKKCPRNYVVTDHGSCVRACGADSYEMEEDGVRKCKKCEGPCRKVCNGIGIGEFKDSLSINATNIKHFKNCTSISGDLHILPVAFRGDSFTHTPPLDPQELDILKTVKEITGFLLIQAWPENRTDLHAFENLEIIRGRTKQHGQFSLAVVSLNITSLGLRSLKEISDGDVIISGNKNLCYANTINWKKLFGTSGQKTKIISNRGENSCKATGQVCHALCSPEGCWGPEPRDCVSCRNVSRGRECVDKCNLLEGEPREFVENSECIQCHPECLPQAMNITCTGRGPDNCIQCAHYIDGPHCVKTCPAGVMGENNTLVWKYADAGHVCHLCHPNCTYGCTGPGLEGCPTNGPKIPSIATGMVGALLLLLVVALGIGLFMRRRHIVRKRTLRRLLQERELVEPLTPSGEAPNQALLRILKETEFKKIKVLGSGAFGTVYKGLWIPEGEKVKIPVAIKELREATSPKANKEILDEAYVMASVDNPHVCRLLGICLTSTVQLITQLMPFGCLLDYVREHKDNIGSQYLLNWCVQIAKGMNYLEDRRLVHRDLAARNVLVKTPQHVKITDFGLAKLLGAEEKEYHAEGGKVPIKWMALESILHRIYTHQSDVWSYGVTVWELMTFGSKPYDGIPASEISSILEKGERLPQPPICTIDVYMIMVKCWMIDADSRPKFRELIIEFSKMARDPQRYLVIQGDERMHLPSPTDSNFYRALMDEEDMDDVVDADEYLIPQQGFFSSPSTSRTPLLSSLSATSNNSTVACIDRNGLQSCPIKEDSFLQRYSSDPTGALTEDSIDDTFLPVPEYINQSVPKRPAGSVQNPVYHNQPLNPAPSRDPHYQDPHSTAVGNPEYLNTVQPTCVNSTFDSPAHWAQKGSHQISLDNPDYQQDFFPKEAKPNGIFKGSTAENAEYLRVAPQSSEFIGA

Compound: COc1cc(C=NNC(=O)CN2C(=O)NC(c3ccccc3)(c3ccccc3)C2=O)ccc1O [Compound 9, 2-(2,5-Dioxo-4,4-diphenylimidazolidin-1-yl)-N′-(4-hydroxy-3-methoxybenzylidene)acetohydrazide]
IC50 (HeLa cells [1]; Homo sapiens, HeLa, 24 h): 50 ± 1 µM | IC50 (A549 cells; [6]): 175 ± 4.3 µM | IC50 (MDA-MB-231 cells; Homo sapiens, MDA-MB-231, 24 h): 136 ± 3.9 µM

Compound: O=C(CN1C(=O)NC(c2ccccc2)(c2ccccc2)C1=O)NN=C1C(=O)Nc2ccc(Cl)cc21 [Compound 15, N′-(5-Chloro-2-oxoindolin-3-ylidene)-2-(2,5-dioxo-4,4-diphenylimidazolidin-1-yl)acetohydrazide]
IC50 (HeLa cells [1]; Homo sapiens, HeLa, 24 h): 53 ± 2.2 µM | IC50 (A549 cells; [6]): 72 ± 3 µM | IC50 (MDA-MB-231 cells; Homo sapiens, MDA-MB-231, 24 h): 311 ± 5.5 µM

IC50 (EGFR): 370 ± 10 nM | IC50 (VEGFR2): 2520 ± 90 nM
Compound: O=C(CN1C(=O)NC(c2ccccc2)(c2ccccc2)C1=O)NN=C1C(=O)Nc2ccc([N+](=O)[O-])cc21 [Compound 18, 2-(2,5-Dioxo-4,4-diphenylimidazolidin-1-yl)-N′-(5-nitro-2-oxoindolin-3-ylidene)acetohydrazide]
IC50 (HeLa cells [1]; Homo sapiens, HeLa, 24 h): 30 ± 1.2 µM | IC50 (A549 cells; [6]): 229 ± 5.2 µM | IC50 (MDA-MB-231 cells; Homo sapiens, MDA-MB-231, 24 h): 80 ± 0.7 µM | IC50 [2]: 113 µM

Compound: COc1ccc2c(c1)C(=NNC(=O)CN1C(=O)NC(c3ccccc3)(c3ccccc3)C1=O)C(=O)N2 [Compound 19, 2-(2,5-Dioxo-4,4-diphenylimidazolidin-1-yl)-N′-(5-methoxy-2-oxoindolin-3-ylidene)acetohydrazide]
IC50 (HeLa cells [1]; Homo sapiens, HeLa, 24 h): 118 ± 1.3 µM | IC50 (A549 cells; [6]): 170 ± 2.2 µM | IC50 (MDA-MB-231 cells; Homo sapiens, MDA-MB-231, 24 h): 174 ± 2.9 µM

Compound: O=C(CN1C(=O)NC(c2ccccc2)(c2ccccc2)C1=O)NN=C1C(=O)Nc2ccc(Br)cc21 [Compound 17, N′-(5-Bromo-2-oxoindolin-3-ylidene)-2-(2,5-dioxo-4,4-diphenylimidazolidin-1-yl)acetohydrazide]
IC50 (HeLa cells [1]; Homo sapiens, HeLa, 24 h): 29 ± 1.7 µM | IC50 (A549 cells; [6]): 77 ± 1.5 µM | IC50 (MDA-MB-231 cells; Homo sapiens, MDA-MB-231, 24 h): 138 ± 2.6 µM | IC50 [2]: 81 µM

Compound: NNC(=O)CN1C(=O)NC(c2ccccc2)(c2ccccc2)C1=O [Compound 3, 2-(2,4-dioxo-5,5-diphenylimidazolidin-3-yl)acetohydrazide]
IC50 (HeLa cells [1]; Homo sapiens, HeLa, 24 h): 236 ± 3.5 µM | IC50 (A549 cells; [6]): 278 ± 7.5 µM | IC50 (MDA-MB-231 cells; Homo sapiens, MDA-MB-231, 24 h): 278 ± 2 µM

Compound: O=C(CN1C(=O)NC(c2ccccc2)(c2ccccc2)C1=O)NN=Cc1ccc2c(c1)OCO2 [Compound 10, N′-(Benzo[d][1,3]dioxol-5-ylmethylene)-2-(2,5-dioxo-4,4-diphenylimidazolidin-1-yl)acetohydrazide]
IC50 (HeLa cells [1]; Homo sapiens, HeLa, 24 h): 113 ± 0.9 µM | IC50 (A549 cells; [6]): 267 ± 6 µM | IC50 (MDA-MB-231 cells; Homo sapiens, MDA-MB-231, 24 h): 200 ± 4.1 µM

IC50 (EGFR): 100 ± 20 nM | IC50 (VEGFR2): 470 ± 90 nM
Compound: O=C(CN1C(=O)NC(c2ccccc2)(c2ccccc2)C1=O)NN=Cc1c[nH]c2ccccc12 [Compound 13, N′-((1H-indol-3-yl)methylene)-2-(2,5-dioxo-4,4-diphenylimidazolidin-1-yl)acetohydrazide]
IC50 (HeLa cells [1]; Homo sapiens, HeLa, 24 h): 10 ± 2.1 µM | IC50 (A549 cells; [6]): 160 ± 0.8 µM | IC50 (MDA-MB-231 cells; Homo sapiens, MDA-MB-231, 24 h): 156 ± 3.1 µM | IC50 [2]: 109 µM

Compound: COc1cc(OC)c(OC)cc1C=NNC(=O)CN1C(=O)NC(c2ccccc2)(c2ccccc2)C1=O [Compound 12]
IC50 (HeLa cells [1]; Alamar Blue, 24 h treatment): 39 ± 3.1 µM | IC50 (A549 cells; [7]): 116 ± 1.3 µM | IC50 (MDA-MB-231 cells; Alamar Blue, 24 h treatment): > 350 µM

Compound: O=C(CN1C(=O)NC(c2ccccc2)(c2ccccc2)C1=O)NN=Cc1ccc(Cl)cc1 [Compound 5, N'-(4-Chlorobenzylidene)-2-(2,5-dioxo-4,4-diphenylimidazolidin-1-yl)acetohydrazide]
IC50 (HeLa cells [1]; Homo sapiens, HeLa, 24 h): 123 ± 2.6 µM | IC50 (A549 cells; [6]): 157 ± 1.4 µM | IC50 (MDA-MB-231 cells; Homo sapiens, MDA-MB-231, 24 h): 196 ± 1.7 µM

Compound: CCOC(=O)CN1C(=O)NC(c2ccccc2)(c2ccccc2)C1=O [Compound 2, ethyl (5,5-diphenylhydantoin-3-yl)acetate]
IC50 (HeLa cells [1]; Homo sapiens, HeLa, 24 h): 241 ± 1.3 µM | IC50 (A549 cells; [6]): 108 ± 3.7 µM | IC50 (MDA-MB-231 cells; Homo sapiens, MDA-MB-231, 24 h): 263 ± 3.4 µM

Compound: COc1cc(C=NNC(=O)CN2C(=O)NC(c3ccccc3)(c3ccccc3)C2=O)cc(OC)c1OC [Compound 11, 2-(2,5-Dioxo-4,4-diphenylimidazolidin-1-yl)-N′-(3,4,5-trimethoxybenzylidene)acetohydrazide]
IC50 (HeLa cells [1]; Homo sapiens, HeLa, 24 h): 53 ± 2.1 µM | IC50 (A549 cells; [6]): 170 ± 4.2 µM | IC50 (MDA-MB-231 cells; Homo sapiens, MDA-MB-231, 24 h): 133 ± 0.7 µM

Compound: COc1ccc(C=NNC(=O)CN2C(=O)NC(c3ccccc3)(c3ccccc3)C2=O)cc1OC [Compound 8, N′-(3,4-Dimethoxybenzylidene)-2-(2,5-dioxo-4,4-diphenylimidazolidin-1-yl)acetohydrazide]
IC50 (HeLa cells [1]; Homo sapiens, HeLa, 24 h): 60 ± 3.3 µM | IC50 (A549 cells; [6]): 162 ± 2.3 µM | IC50 (MDA-MB-231 cells; Homo sapiens, MDA-MB-231, 24 h): 154 ± 1.1 µM

Compound: O=C(CN1C(=O)NC(c2ccccc2)(c2ccccc2)C1=O)NN=C1C(=O)Nc2ccccc21 [Compound 14, 2-(2,5-Dioxo-4,4-diphenylimidazolidin-1-yl)-N′-(2-oxoindolin-3-ylidene)acetohydrazide]
IC50 (HeLa cells [1]; Homo sapiens, HeLa, 24 h): 30 ± 2.6 µM | IC50 (A549 cells; [6]): 116 ± 1.6 µM | IC50 (MDA-MB-231 cells; Homo sapiens, MDA-MB-231, 24 h): 123 ± 0.8 µM

Compound: CC(=O)O[C@@]12CO[C@@H]1C[C@H](O)[C@@]1(C)C(=O)[C@H](O)C3=C(C)[C@@H](OC(=O)[C@H](O)[C@@H](NC(=O)OC(C)(C)C)c4ccccc4)C[C@@](O)([C@@H](OC(=O)c4ccccc4)[C@H]21)C3(C)C [Docetaxel, reference compound]
IC50 (HeLa cells [1]; Homo sapiens, HeLa, 24 h): 100 ± 3.8 µM | IC50 (A549 cells; [6]): 100 µM | IC50 (A549 cells; [7]): 50 ± 1.3 µM | IC50 (MDA-MB-231 cells; Homo sapiens, MDA-MB-231, 24 h): 100 ± 2.2 µM | IC50 [2]: 83 µM

IC50 (EGFR): 6170 ± 220 nM | IC50 (VEGFR2): 90 ± 10 nM
Compound: O=C(CN1C(=O)NC(c2ccccc2)(c2ccccc2)C1=O)NN=C1C(=O)Nc2ccc(F)cc21 [Compound 16, 2-(2,5-Dioxo-4,4-diphenylimidazolidin-1-yl)-N′-(5-fluoro-2-oxoindolin-3-ylidene)acetohydrazide]
IC50 (HeLa cells [1]; Homo sapiens, HeLa, 24 h): 18.5 ± 1.6 µM | IC50 (A549 cells; [6]): 95 ± 1 µM | percentage of apoptotic cells (HeLa cells [3]; 5 μM): 48.6% | percentage of apoptotic cells (HeLa cells [3]; 10 μM): 63.4% | IC50 (MDA-MB-231 cells; Homo sapiens, MDA-MB-231, 24 h): 64 ± 0.6 µM | change of caspase-9 activity (caspase-9 in HeLa cells): no significant changes | change of caspase-8 activity (caspase-8 in HeLa cells): no significant changes | cells with increased level of ROS production (HeLa cells [4]): 37.7% | IC50 [2]: 59 µM | change of caspase-3/7 activity [5]: approximately 40%
